The record followed here is BindingDB's records for doi:10.1021/jm030311v (Southern Research Institute, 2004).

Assay [1] can be described thus: Apparent antagonist activity determined by measuring the ability to inhibit stimulation of [35S]GTP-gamma-S, binding to opioid receptor delta 1 in guinea pig caudate membranes. In general terms: Binding of GTPγS marks nucleotide exchange on a G protein.
Assay [2] is described as follows: Inhibitory concentration required for 50% inhibition of antagonism towards opioid receptor delta 1 in [35S]GTP-gamma-S, binding assay in guinea pig caudate.
For assay [3], the target named is T1, Mu-type opioid receptor (Cavia porcellus, UniProt P97266). Put plainly: Apparent binding affinity of compound was determined by antagonism towards Opioid receptor mu 1 in [35S]GTP-gamma-S, binding assay in guinea pig caudate.
T1 sequence (P97266 whole entry): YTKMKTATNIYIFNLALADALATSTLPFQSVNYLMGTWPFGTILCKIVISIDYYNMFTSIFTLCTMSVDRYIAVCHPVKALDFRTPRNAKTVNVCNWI
Assay [4] has as its target Kappa-type opioid receptor (Cavia porcellus, UniProt P41144). Put plainly: Apparent binding affinity of compound was determined by antagonism towards Opioid receptor kappa 1 in [35S]GTP-gamma-S, binding assay in guinea pig caudate.
Assay [5] deals with T1, Mu-type opioid receptor. Put plainly: Agonistic activity towards Opioid receptor mu 1 was determined in [35S]GTP-gamma-S, binding assay in guinea pig caudate. The procedure, abridged: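 Guinea pig caudate membranes (10-20 µg protein) incubated 3 h at 22 °C in Tris-HCl pH 7.4 containing 100 mM NaCl, 10 mM MgCl2, 1 mM EDTA, 100 µM GDP and 0.05-0.1 nM [35S]GTP-γ-S, then filtered and counted. Nonspecific binding defined with 10 µM GTP-γ-S. Site isolation used CTAP, nor-BNI, NTI or TIPP. […] Three experiments pooled; logistic fit.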

Chain of Kappa-type opioid receptor (P41144 whole entry): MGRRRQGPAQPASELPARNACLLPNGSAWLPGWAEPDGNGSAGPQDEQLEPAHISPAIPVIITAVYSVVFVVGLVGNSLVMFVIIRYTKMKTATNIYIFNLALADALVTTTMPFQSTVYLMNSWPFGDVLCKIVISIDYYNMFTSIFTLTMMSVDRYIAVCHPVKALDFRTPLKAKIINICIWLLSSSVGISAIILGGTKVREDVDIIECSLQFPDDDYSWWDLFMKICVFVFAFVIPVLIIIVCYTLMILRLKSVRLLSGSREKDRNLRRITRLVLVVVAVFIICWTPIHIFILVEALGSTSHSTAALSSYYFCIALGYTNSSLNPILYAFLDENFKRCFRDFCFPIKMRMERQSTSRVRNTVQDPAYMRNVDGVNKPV

Turning to `Oc1ccc2c3c1OC1c4ncc(-c5ccc(Cl)cc5)cc4C[C@@]4(O)[C@@H](C2)N(CC2CC2)CC[C@]314` (stereo partly drawn) [5'-(Chlorophenyl)-17-(cyclopropylmethyl) -6,7-didehydro-3,14-dihydroxy-4,5alpha-epoxypyrido-[2',3':6,7]morphinan], in assay [1], the Ki is 0.18 nM. The same measure, in the same setting: in the case of `CN1CC[C@]23c4c5ccc(O)c4O[C@H]2c2ncc(-c4ccc(Cl)cc4Cl)cc2C[C@H]3C1C5` [6-(2,4-dichlorophenyl)-19-methyl-(2R,10R)-11-oxa-8,19-diazahexacyclo[10.9.1.01,10.02,18.04,9.016,22]docosa-4(9),5,7,12,14,16(22)-hexaen-13-ol] it was 1.1 nM. As a reminder, the IC50 is the concentration needed to halve the response being measured. Low values mean greater potency in that assay, high ones weaker potency in that assay. As to `CN1CC[C@]23c4c5ccc(O)c4O[C@H]2c2ncc(-c4ccc(Cl)c(Cl)c4)cc2C[C@H]3C1C5` [6-(3,4-dichlorophenyl)-19-methyl-(2R,10R)-11-oxa-8,19-diazahexacyclo[10.9.1.01,10.02,18.04,9.016,22]docosa-4(9),5,7,12,14,16(22)-hexaen-13-ol], the IC50 in assay [2] is 74 nM. In assay [2], `CN1CC[C@]23c4c5ccc(O)c4O[C@H]2c2ncc(-c4ccc(Br)cc4)cc2C[C@H]3C1C5` [6-(4-bromophenyl)-19-methyl-(2R,10R)-11-oxa-8,19-diazahexacyclo[10.9.1.01,10.02,18.04,9.016,22]docosa-4(9),5,7,12,14,16(22)-hexaen-13-ol] registered a concentration for half-maximal inhibition (IC50) of 55 nM.

Consider `Oc1ccc2c3c1O[C@H]1c4ncc(-c5ccc(Cl)cc5)cc4C[C@H]4C(C2)N(CC2CC2)CC[C@]314` [6-(4-chlorophenyl)-19-cyclopropylmethyl-(2R,10R)-11-oxa-8,19-diazahexacyclo[10.9.1.01,10.02,18.04,9.016,22]docosa-4(9),5,7,12,14,16(22)-hexaen-13-ol], for which the Ki in assay [1] came out at 1.6 nM. Still for that read-out and setting: under `CN1CC[C@]23c4c5ccc(O)c4O[C@H]2c2ncc(-c4ccc(Cl)cc4)cc2C[C@H]3C1C5` [6-(4-chlorophenyl)-19-methyl-(2R,10R)-11-oxa-8,19-diazahexacyclo[10.9.1.01,10.02,18.04,9.016,22]docosa-4(9),5,7,12,14,16(22)-hexaen-13-ol] stands 11 nM.

As for `CN1CC[C@]23c4c5ccc(O)c4O[C@H]2c2ncc(-c4ccc(Cl)cc4)cc2C[C@@]3(O)C1C5` [6-(4-chlorophenyl)-19-methyl-(2S,10R)-11-oxa-8,19-diazahexacyclo[10.9.1.01,10.02,18.04,9.016,22]docosa-4(9),5,7,12,14,16(22)-hexaene-2,13-diol], the Ki at Mu-type opioid receptor [3] was greater than 1000 nM; in assay [4] it was 767 nM. In assay [2], `CN1CC[C@]23c4c5ccc(O)c4O[C@H]2c2ncc(-c4ccccc4)cc2C[C@@]3(O)C1C5` [19-methyl-6-phenyl-(2S,10R)-11-oxa-8,19-diazahexacyclo[10.9.1.01,10.02,18.04,9.016,22]docosa-4(9),5,7,12,14,16(22)-hexaene-2,13-diol] registered a concentration for half-maximal inhibition (IC50) of 920 nM. With `CN1CC[C@]23c4c5ccc(O)c4O[C@H]2c2ncccc2C[C@H]3C1C5` [19-methyl-(2R,10R)-11-oxa-8,19-diazahexacyclo[10.9.1.01,10.02,18.04,9.016,22]docosa-4(9),5,7,12,14,16(22)-hexaen-13-ol], in assay [1], the Ki was 595 nM. Broadly, the EC50 is the midpoint of the concentration-response curve. The compound `C[C@@H](NC(=O)[C@@H](N)Cc1ccc(O)cc1)C(=O)NCC(=O)N(C)[C@@H](Cc1ccccc1)C(=O)NCCO` [[tyrosyl-3,5-3H(N)]-D-Ala2-Mephe4-glyol5-enkephalin] registered an EC50 at Mu-type opioid receptor [5] of 414 nM.
